Reference: PubChem BioAssay AID624466 (The Scripps Research Institute Molecular Screening Center, 2012)
Among all 360,000 compounds or so, about 5,400 (1.5%) were called active. Shown is part of a subset that was picked to be rich in actives. Unmarked numbers belong to inactive results.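 The calls were made as follows: active = inhibition above a per-plate cutoff, the mean inhibition of test compounds on that plate plus 3 SD (cut at about 49% in these data); inactive = the rest.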 Where a SMILES comes first, the peptide text is derived from it. The star is where a group is joined. Bz = O=C(c1ccccc1)*

Molecular target: Trace amine-associated receptor 1 (Homo sapiens) (UniProt Q96RJ0)
Sequence (Q96RJ0 whole entry, looked up): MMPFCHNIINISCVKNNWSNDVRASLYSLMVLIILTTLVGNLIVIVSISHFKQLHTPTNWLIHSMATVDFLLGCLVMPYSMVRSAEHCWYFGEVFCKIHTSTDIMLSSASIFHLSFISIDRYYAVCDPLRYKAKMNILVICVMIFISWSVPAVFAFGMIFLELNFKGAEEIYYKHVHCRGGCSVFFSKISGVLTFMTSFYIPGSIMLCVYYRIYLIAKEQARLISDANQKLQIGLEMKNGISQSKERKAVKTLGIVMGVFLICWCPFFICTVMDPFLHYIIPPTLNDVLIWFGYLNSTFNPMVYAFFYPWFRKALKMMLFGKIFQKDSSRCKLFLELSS
Assay: blockers of beta-PEA-driven TAAR1 calcium signal – Fluo-8 calcium fluorescence, CHO RD-HGA16 cells, primary screen (AID 624466);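 also: 0% = DMSO plus EC80 beta-PEA response and 100% = DMSO alone without agonist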
Settings: CHO RD-HGA16 TAAR1, Fluo-8 calcium fluorescence, antagonist; at 3 µM; active compounds read high
How it was run: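 Test system: RD-HGA16 CHO cells with stable hTAAR1 and Gα16 / Probe or stimulus: EC80 β-phenethylamine stimulus / Times: seeding 17-24 h prior, 75-min 37 °C, 30-min RT dye loading / Detection: Fluo-8 calcium-sensitive fluorescence / Read-out basis: % inhibition scaled between DMSO and EC80 PEA controls / Repeats: singlicate, one well per test compound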

SMILES | inhibition
O=C(NC(Cc1ccccc1)C(=O)N1CCCC1C(=O)O)c1ccccc1 (stereo not drawn) (Bz-Phe-Pro-OH; configuration not given here) | -24.6%
CSc1ccc(/C=N/NC(=O)c2cccc(Cl)c2)cc1 | 8.63%
C/C(=N/Nc1ccc(Cl)cc1)c1cnnc(-c2ccccc2)n1 | 8.2%
CN(C(=O)CN1C(=O)NC(C)(CCc2ccccc2)C1=O)c1ccccc1 (configuration not stated) | 9.09%
NC(=O)C1CCN(C(=O)c2ccc3c(=O)n(Cc4cccc(Br)c4)c(=S)[nH]c3c2)CC1 | -0.46%
CC(C)n1ncc2c(C(=O)NCc3ccccc3CN(C)C)cc(C3CC3)nc21 | -19.6%
Cc1ccc(Cn2cc(CN3CC(N4CCN(C)CC4)CS3(=O)=O)nn2)cc1 (configuration not stated) | -10.1%
CCc1nnc(NC(=O)CSc2nnnn2-c2cccc(C(C)=O)c2)s1 | -22.1%
N/C(=N\c1nc2ccccc2o1)NC(=O)C(Cc1ccccc1)N1C(=O)c2ccccc2C1=O (configuration not stated) | 49% (active)
CN1CCN(C(=O)c2ccc(NS(=O)(=O)c3ccccc3)cc2)CC1 | -8.92%
CCCCCc1c(Cc2ccccc2)ncn1CCc1ccccc1OC | 66.2% (active)
Cc1nc2c(C(=O)NCc3cccs3)cnn2c(C)c1Cc1ccc(F)cc1 | 9.05%
CC(C)(C)c1ccc(SCCc2ccncc2)cc1 | 49.2% (active)
COC(=O)[C@@]12C[C@@H](CC(=O)NCc3cccc(C(F)(F)F)c3)C(=O)N(Cc3ccco3)C1=CCC(C)(C)C2 | -43.8%
O=C(c1ccc(Cl)c(S(=O)(=O)N2CCCCC2)c1)N1CCCCCC1 | -4.7%
Cc1ccc2nc(CN(C)C(=O)[C@@H](Cc3ccccc3)NC(=O)[C@H]3O[C@@H](n4ccc(=O)[nH]c4=O)[C@H](O)[C@@H]3O)[nH]c2c1 | -7.68%
c1ccc2c(CCN3CCNC[C@H]3Cc3cccc4ccccc34)cccc2c1 | 23.8%
O=C(c1cc(-c2ccc(Cl)s2)nc2ccccc12)N1CCOCC1 | 23.2%
CC(C)[C@@H](C)/C=C/[C@@H](C)[C@H]1CC[C@@H]2[C@]1(C)CCC1[C@]23C=C[C@]2(C[C@@H](O)CC[C@]12C)N(c1ccc([N+](=O)[O-])cn1)O3 (some centres not stated) | -12%
Cc1nc2ccccc2n1C(=O)N1CCOCC1 | 12.8%
Cc1ccc(-c2ccc(/C=N/NC(=O)CN3CCOCC3)o2)cc1[N+](=O)[O-] | 3.41%

SMILES | inhibition
COc1ccccc1NC(=O)COC(=O)c1ccccc1SCC(=O)N1CCCC1 | -8.15%
O=C(CN(c1ccc2c(c1)OCCO2)S(=O)(=O)c1ccccc1)Nc1ccc2c(c1)OCO2 | 54% (active)
CN[C@H]1C[C@H]2c3[nH]c4c(-c5ccccc5)cccc4c3CCN2C(=O)[C@H]1[C@H](C)O | 15.3%
COc1ccc2[nH]c(C(=O)Nc3ccccc3Cl)cc2c1 | -23.7%
O=C(NCCN1CCOCC1)C1CCN(S(=O)(=O)c2ccccc2)CC1 | 1.73%
C/C(=N\NC(=O)c1cc(-c2ccc(O)cc2)nc2ccccc12)c1cccnc1 | -2.53%
CCCc1c(-c2ccccc2F)ncn1Cc1ccccc1OC | -7.18%
Cc1[nH]nc2c1C(c1ccc(Br)cc1)NC2=O (configuration not stated) | -19.4%
CC1(C)CC(=O)C2=C(C1)Nc1cc(C(=O)c3ccccc3)ccc1NC2c1ccccn1 (configuration not stated) | -12.4%
COc1ccc(C(=O)Oc2ccc(-c3nnco3)cc2)cc1S(=O)(=O)N1CCOCC1 | 60.2% (active)
Cc1ccccc1C(=O)N[C@H](C(=O)N1CCC[C@H]1C(=O)NCc1ccccc1)C(C)C | 14.4%
O=C(N/C(=C\c1ccc([N+](=O)[O-])cc1)C(=O)N1CCCCC1)c1ccco1 | 9.56%
O=C1c2ccccc2S(=O)(=O)N1CC(O)Cn1c2ccccc2c2ccccc21 (configuration not stated) | 62.3% (active)
N#Cc1ccc(OCCCN2CCC(C(O)(c3ccccc3)c3ccccc3)CC2)c(F)c1 | 18.2%
CCCOc1ccc(F)cc1-c1cc(C(=O)NCc2ccc(F)cc2)[nH]n1 | 53.6% (active)
Cc1cccc(C(=O)Nc2ccc3c(c2)C(=O)N(CC(C)C)C3=O)c1 | 16.9%
CNC(=O)CSc1nnc(CCc2ccccc2)n1-c1ccccc1 | 10.8%
Nc1[nH]c(C(=O)c2ccccc2)c(-c2ccc(Cl)cc2Cl)c1C(=O)c1ccccc1 | -37.8%
CCOC(=O)[C@]12CCCC=C1N(CCC1=CCCCC1)C(=O)[C@H](CC(=O)N1CCCCC1)C2 | -49.4%
COC(=O)c1ccc2nc(-c3cccc(Br)c3)c(Cc3ccc(OC)cc3C)n2c1 | -4.86%
COc1cc(OC)c(-n2cc(-c3ccc(Cl)cc3)[nH]c2=O)cc1Cl | 85.5% (active)

SMILES | inhibition
COc1ccc(OC)c(CN2C(=O)CCC2(C)c2nnnn2Cc2ccccc2)c1 (configuration not stated) | -20.4%
COCCCNC(=O)C[C@H]1C[C@@]2(C(=O)OC)C(=C[C@H](C(C)(C)C)O[C@@H]2C)N(Cc2ccc3c(c2)OCO3)C1=O | -10.8%
CCOC(=O)C(Cc1ccc(N)cc1)N1C(=O)c2ccccc2C1=O (configuration not stated) | 10.7%
C=CCCN(Cc1ccccc1)S(=O)(=O)c1ccccc1Br | 35.3%
COc1cccc(NC(=O)CN(C)C(=O)c2cc(Cl)nc3ccccc23)c1 | 18.8%
COc1ccc(NC(=O)CCS(=O)(=O)c2cc3c(cc2Cl)NC(=O)CO3)cc1OC | -9.29%
O=C(Cc1ccccc1)Nc1c(Cl)ccc2nsnc12 | 3.32%
CC(C)CC(=O)NC(=S)NCc1ccccc1 | -16.9%
CC(C)Nc1nnc(SC(C)C(=O)N(C)C2CCCCC2)s1 (configuration not stated) | -5.6%
CC(=NNC(=O)c1ccc2nc[nH]c2c1)c1ccc(Br)cc1 | 51.9% (active)
CC(C)(CCl)C(=O)Nc1ccc(Sc2ccc(F)cc2)cc1 | 57.9% (active)
CCCCn1nc(C(=O)Nc2ccc(S(=O)(=O)Nc3ncccn3)cc2)c2ccccc2c1=O | -40.3%
COc1ccc(C(=O)NC(C)CCc2ccccc2)c(OC)c1 (configuration not stated) | -22.5%
CCN(CC)c1ccc(NC(=O)c2ccc(Cl)nc2)cc1 | 6.5%
Cc1cccc(C)c1NC(=O)C(c1cccc2ccccc12)n1c(=O)c(-c2ccco2)nc2ccccc21 (configuration not stated) | -9.07%
COc1ccccc1C(=O)Nc1ccc(C)c(S(=O)(=O)N2CCCCC2)c1 | 35.1%
C/C(=N/Nc1nc(-c2ccccc2)c(CC(=O)O)s1)c1ccccc1 | 24.8%
CC(=O)n1cc([C@@H]2C=C(C(=O)N3CCN(Cc4ccc5c(c4)OCO5)CC3)O[C@H](OCc3ccc(CO)cc3)C2)c2ccccc21 | 49.4% (active)
COC(=O)Cc1nnn2c1[C@H](C)[C@H](c1ccccc1Br)OCC2 | 73.5% (active)
CCOC(=O)C(C)N(c1ccccc1Cl)S(C)(=O)=O (configuration not stated) | -3.03%
O=C(OCC(=O)N(CCc1ccccc1)Cc1ccccc1)c1ccccc1[N+](=O)[O-] | 71.1% (active)

SMILES | inhibition
CC(=O)C1=C(C)N(Cc2ccc(Cl)cc2)C(=S)NC1c1ccc(F)cc1 (configuration not stated) | 28.2%
CC(C)(O)C1=C[N+](=O)CC=C1 | 2.41%
COCOCCn1cc(CN2CCS(=O)(=O)N(Cc3ccc(-c4ccccc4)cc3)C(CC(C)C)C2=O)nn1 (configuration not stated) | 54.1% (active)
O=C(CNC(c1ccccc1)c1ccccc1)Nc1ccc(F)cc1 | -11.9%
Cc1ccc2c(c1)N(CC(=O)NCCc1ccc(Cl)cc1)C(=O)c1cccnc1O2 | 64.2% (active)
S=C(Nc1cccc(Br)c1)N1CCn2cccc2C1c1cccnc1 (configuration not stated) | -5.72%
COC(=O)c1ccc(Oc2nc(Nc3ccc(F)cc3)nc(N3CCCC3)n2)cc1 | -16.1%
CSc1ccc(Oc2cccc3c2S(=O)(=O)N([C@H](C)c2ccccc2)C[C@@H](COCc2ccccc2)O3)cc1C | 5.23%
CCCCCn1nnnc1C1c2ccccc2C(=O)N1Cc1ccco1 (configuration not stated) | -12.2%
CC(C)NC(=O)N1Cc2cc(C(=O)NCC(F)(F)F)nc(-c3cccc(-c4cc5ccccc5o4)c3)c2[C@@H]1CCO | 51.9% (active)
COc1ccc(-c2cc(C(F)(F)F)nc(SCCC(=O)NCc3ccco3)n2)cc1 | -2.48%
O=C(NCc1cccc(Cl)c1)C1CCN(c2nnc(N3CCCC3=O)s2)CC1 | 1.44%
Cc1ccc(/C=N/NC(=O)C2=NNC(c3ccccc3)(c3ccccc3)C2)c(O)c1 | 0.27%
O=C(O)CSCc1ccc(C(=O)O)o1 | 8.93%
Nc1ncnc2c1ncn2C1OC(CO)CC1O (configuration not stated) | -14.9%
CC(=O)C[C@@H]1OC[C@H](C)N1S(=O)(=O)c1ccc(C)cc1 | -22.5%
COc1ccc(C(=O)Nc2ccccc2C(=O)N/N=C/c2ccc(O)c(OC)c2)cc1 | 62.8% (active)
CCCCNC(=O)C[C@@H]1C[C@@]2(C(=O)OCC)CCC=C2N(Cc2cccc3ccccc23)C1=O | -3.28%
O=C(Nc1nnc(SCc2c(Cl)cccc2Cl)s1)c1cccc([N+](=O)[O-])c1 | -16.3%
